Calb FLC: C. albicans growth inhibition with fluconazole, primary screen, CaCi-2 strain, Alamar Blue fluorescence | actives 0.57% (n = 300,000) | growth inhibition, % (concentration not given with the values) | C. albicans CaCi-2 (fluconazole-resistant clinical isolate) + fluconazole, 48 h;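 active = growth inhibition above about 58% in most replicates, limit read from the data, passing the limit was not always enough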;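 also: all wells also contain fluconazole at 8 µg/ml as a sub-toxic cotreatment; 0% = median of DMSO wells and 100% = median of geldanamycin control wells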
CSC inhib: cancer stem cell viability inhibitors, primary screen, luminescence. cancer stem cell-like cells viability. inhibition, % at 7.5 µM. actives 1.1% (n = 300,000). AID 2717, 2010; in the data active = inhibition above about 75%; tested in HMLE shEcad cells
SKKanGAS inh: S. pyogenes SKKanGAS growth inhibitors in kanamycin, primary screen, streptokinase expression inhibitor project, SKKanGAS strain, BacTiter-Glo luminescence; 6 h; inhibition, % at 7.5 µM; actives 1.3% (n = 300,000);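 active = mean replicate score, as percent of positive control median, at least 50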;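 also: strain carries kanamycin resistance gene driven by streptokinase promoter and grows in 40 µg/ml kanamycin; loss of luminescence reflects streptokinase promoter inhibition or plain growth inhibition; 0% = median of DMSO wells and 100% = positive control at its reference dose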
T cruzi repl: inhibitors of intracellular T. cruzi growth, primary screen, luminescence, NIH3T3 host cells; T. cruzi beta-gal in NIH3T3, 90 h; inhibition, % (test concentration not listed); actives 1.4% (n = 300,000); AID 1885, 2009;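 active = mean inhibition across valid replicates above about 55%, limit read from the data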;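 also: signal also drops with host cell toxicity which is not excluded here; 0% = plate median of DMSO wells and 100% = zero luminescence signal; higher percent means less beta-gal luminescence so fewer parasites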
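System – NIH/3T3 host cells with β-galactosidase reporter T. cruzi · Doses – single 50 nL compound addition per well in DMSO · Reagent – 5000 T. cruzi trypomastigotes/well · Medium – Low-serum DMEM with 2% FBS · Timing – ≥90 h infection period, 3 h prior cell attachment · Evaluation – parasite load inhibition, % · Technique – GalScreen luminescence, 60 min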
Beta apoptosis: inhibitors of cytokine-induced beta cell apoptosis, primary screen, luminescence. INS-1E cytokine-induced death, ATP luminescence, 48 h; percent of positive-control rescue, neutral wells zero. protection from apoptosis, % (no concentration beside the values). actives 0.8% (n = 300,000). AID 435005, 2010;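 active = Every replicate reaches about 75%, or at least half do and their mean reaches it too, limit read from the data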;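 also: 0% = cytokine-treated negative control wells and 100% = positive control rescue; higher means more ATP so stronger rescue from cytokine killing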
Mdm2-MdmX inh: inhibitors of human Mdm2-MdmX association, primary screen, cell-based, luminescence, split luciferase, SaOS-2, uHTS. Protein Mdm4 (Homo sapiens) + E3 ubiquitin-protein ligase Mdm2 (Homo sapiens), …. SaOS-2 split-luciferase Mdm2/MdmX complementation. inhibition, % at 8 µM. actives 3% (n = 330,000);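 active = inhibition of at least 50% at 8 µM in the primary screen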
The depositor's hits bear a star; ? = inconclusive; . = not tested or not shown; ! = not active in a repeat. Rows were chosen to be rich in hits. Some 5.7% of all compounds tested hit in one or more screens of this group.

SMILES	Calb FLC	CSC inhib	SKKanGAS inh	T cruzi repl	Beta apoptosis	Mdm2-MdmX inh
O=C(NCc1ccccn1)c1ccc(OC2CCN(Cc3ccc(Cl)s3)CC2)cc1	-4	11	-2	-13	1	13
CN(C)S(=O)(=O)c1cccc(C(=O)NCC(=O)NC2CCN(Cc3ccccc3)CC2)c1	0	9	10	1	2	4
COc1ccc2nc(NC(=O)c3ccoc3C)sc2c1	8	70	66*	12	43	-78
Cc1ccc(C(=O)Nc2cc(C(C)C)c(O)c(C(C)C)c2)cc1	-4	-14	6	-5	-6	3
CC(C)(C)c1ccc(/C=C/C(=O)c2ccc(NC3=NCCCS3)cc2)cc1	.	99*	.	58*	45	18
CCOC(=O)c1cc(-c2ccc3c(c2)OCCO3)nc2c1c(C)nn2CCC#N	-3	-4	81*	20	6	41
CC1(C(=O)OCC(=O)N2c3ccccc3Sc3ccccc32)CC1(Cl)Cl (configuration not stated)	44	57	25	45	89*	23
CCCn1c(=O)c2c(nc3n2CCCN3CCc2ccccc2)n(C)c1=O	-1	13	0	26	5	6
CCC(C)(C)n1nnnc1C(c1cccnc1)N1CCN(c2cccc(C(F)(F)F)c2)CC1 (configuration not stated)	-1	-11	-6	62*	11	0
CCCCCOc1ccc(Cn2ccnc2)cc1[N+](=O)[O-]	22	40	-2	62*	-4	21
Fc1ccc(SCCc2ccncc2)cc1	-6	-22	-5	68*!	-10	-2
COC(=O)c1ccc(C(NC(=O)OCc2ccccc2)/C(F)=C/[C@@H](C)C(=O)NCc2ccc(-c3ccccc3)cc2)cc1 (some centres not stated)	.	8	.	.	-2	38
Cc1cccc(C)c1NC(=O)CN(C)C(=O)CC1CC2CCC1C2 (configuration not stated)	.	-2	.	.	-3	9
COc1cc2c(cc1OC)C(COc1ccc(F)cc1)N(C(=O)c1ccco1)CC2 (configuration not stated)	10	-3	7	15	-4	8
O=C(Nc1nnc(Cc2ccccc2)s1)c1ccccc1	0	-1	2	-19	-4	-3
COc1ccc(OC)c(Nc2cc(C)c3ccccc3n2)c1	-13	18	-4	45	.	-13
Nc1ccc(C#Cc2ccc3sc4ccccc4c(=O)c3c2)cc1	-3	28	2	6	.	-218
CC(=O)Nc1nc2ccccc2n1CCOc1ccccc1	-5	2	63*	-23	7	25
COCc1c(Br)c(C)nc(OCC(=O)N/N=C/c2cc(C)n(-c3ccc([N+](=O)[O-])cc3)c2C)c1C#N	?	6	18	63*	-4	40
CCN(CC(=O)NCc1cccs1)C(=O)c1ccc(S(=O)(=O)Nc2cccc(C)c2C)cc1	2	-6	-4	8	-2	7
COc1ccc(OC)c(CNC(=O)CCn2c(=O)c3cccn3c3ccc(F)cc32)c1	-5	-9	1	12	0	2
Cc1nn(-c2ccccn2)c(C)c1Oc1ccccc1O	-1	-10	-1	-4	-9	11
FC(F)(F)c1ccc(N2CCN(c3ncnc4c3nnn4Cc3ccccc3Cl)CC2)cc1	1	12	7	51	8	32
O=C(OCc1ccccc1)c1ccc2c(c1)-c1ccccc1C2=O	1	11	55*	-10	0	-143
Cc1ccc(Nc2cc(C)c3c(O)cccc3n2)cc1C	0	40	10	66*	23	-44
SMILES	Calb FLC	CSC inhib	SKKanGAS inh	T cruzi repl	Beta apoptosis	Mdm2-MdmX inh
COCCN(Cc1ccccc1)C(=O)C1CCN(S(=O)(=O)c2ccc3c(c2)OCCO3)CC1	.	.	.	.	-5	6
O=C(NCCc1cnc[nH]1)c1ccc(-c2ccccc2)cc1	6	2	-1	60*	-8	-17
CCC[C@@H]1Cc2ccccc2N1C(C)=O	.	-13	.	.	-15	7
C/C(=N\Nc1nc(C(C)(C)C)cs1)c1ccccc1	-19	10	18	73*	15	-97
C[N+]1=C(/C=C/Nc2ccccc2Cl)C(C)(C)c2ccccc21	-5	0	6	37	99*	-13
COc1ccccc1CNc1ncnc2sccc12	1	10	-5	-22	97*	9
Cc1cc2c3c(c1)C(C)CC(C)(C)N3C(=O)C2=C(C#N)C#N (configuration not stated)	4	15	6	25	1	32
CC1=CC(C)(C)Nc2ccc(OS(=O)(=O)c3ccc(C)cc3)cc21	40	4	4	53	3	3
COc1ccc(N2CCN(c3ccc(C(=O)O)cc3[N+](=O)[O-])CC2)cc1	-2	-4	4	3	2	-7
C=C(C)COc1ccc(-c2ncncc2-c2ccccc2)c(O)c1	3	10	3	-24	-5	17
Cc1ccc(C2CC(c3ccc(Cl)cc3)n3nc(N)nc3N2)cc1 (configuration not stated)	6	16	7	21	0	-17
COc1cccc(-c2nc(CCl)cs2)c1	23	-4	-1	61*	5	8
CCOC(=O)c1ccc(NC(=O)CSc2nnc(NC(=O)c3ccc(S(=O)(=O)N4CCOCC4)cc3)s2)cc1	-4	-8	24	0	-2	-12
CCN1CCN(c2ncnc3c2cnn3-c2ccccc2)CC1	-10	4	0	8	-3	-14
Fc1ccc(COc2ccccc2CNCc2ccncc2)cc1	-5	-9	2	56*	2	35
Clc1ccccc1C(c1ccccc1)(c1ccccc1)n1ccnc1	.	29	50*	43	25	22

Source: PubChem BioAssay (several laboratories)
